Legend:
Ramos [1] = experiment: Antiproliferative activity against human Ramos cells at 40 uM measured after 72 hrs by CCK-8 assay relative to control; assay type: functional
In short: (§1)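 Ramos or Raji cells in RPMI-1640 with 10% FBS and 1% penicillin-streptomycin at 37 °C, 5% CO2. Seeded at 2000–3000 cells/well one day before compound addition. Exposure 72 h, then CCK-8 with absorbance at 450 nm. […] Single-point inhibition at 40 µM reported as mean ± standard deviation.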

Ramos [2] = experiment: Antiproliferative activity against human Ramos cells measured after 72 hrs by CCK-8 assay; assay type: functional, cell-based; in short: as §1
Raji [3] = experiment: Antiproliferative activity against human Raji cells at 40 uM measured after 72 hrs by CCK-8 assay relative to control; assay type: functional; in short: as §1
Raji [4] = experiment: Antiproliferative activity against human Raji cells measured after 72 hrs by CCK-8 assay; assay type: functional, cell-based; in short: as §1
Ramos [5] = experiment: Induction of apoptosis in human Ramos cells assessed as viable cells at 5 uM measured after 15 mins by Annexin-V-APC staining-based flow cytometric analysis (reference value: 96.5 %); assay type: functional
Ramos [6] = experiment: Induction of apoptosis in human Ramos cells assessed as early apoptotic cells at 5 uM measured after 15 mins by Annexin-V-APC staining-based flow cytometric analysis (reference value: 0.14 %); assay type: functional
Ramos [7] = experiment: Induction of apoptosis in human Ramos cells assessed as late apoptotic cells at 5 uM measured after 15 mins by Annexin-V-APC staining-based flow cytometric analysis (reference value: 1.85 %); assay type: functional
Ramos [8] = experiment: Induction of apoptosis in human Ramos cells assessed as necrotic cells at 5 uM measured after 15 mins by Annexin-V-APC staining-based flow cytometric analysis (reference value: 1.50 %); assay type: functional
Raji [9] = experiment: Induction of apoptosis in human Raji cells assessed as viable cells at 5 uM measured after 15 mins by Annexin-V-APC staining-based flow cytometric analysis (reference value: 97.5 %); assay type: functional
Raji [10] = experiment: Induction of apoptosis in human Raji cells assessed as early apoptotic cells at 5 uM measured after 15 mins by Annexin-V-APC staining-based flow cytometric analysis (reference value: 0.021 %); assay type: functional
Raji [11] = experiment: Induction of apoptosis in human Raji cells assessed as late apoptotic cells at 5 uM measured after 15 mins by Annexin-V-APC staining-based flow cytometric analysis (reference value: 0.57 %); assay type: functional
Raji [12] = experiment: Induction of apoptosis in human Raji cells assessed as necrotic cells at 5 uM measured after 15 mins by Annexin-V-APC staining-based flow cytometric analysis (reference value: 1.87 %); assay type: functional
Ramos [13] = experiment: Cell cycle arrest in human Ramos cells assessed as accumulation at G0/G1 phase at 1 uM measured after 48 hrs by propidium iodide/RNase staining based flow cytometric analysis (reference value: 37.66 %); assay type: functional
Ramos [14] = experiment: Cell cycle arrest in human Ramos cells assessed as accumulation at S phase at 1 uM measured after 48 hrs by propidium iodide/RNase staining based flow cytometric analysis (reference value: 56.35 %); assay type: functional
Ramos [15] = experiment: Cell cycle arrest in human Ramos cells assessed as accumulation at G2/M phase at 1 uM measured after 48 hrs by propidium iodide/RNase staining based flow cytometric analysis (reference value: 5.98 %); assay type: functional
Raji [16] = experiment: Cell cycle arrest in human Raji cells assessed as accumulation at G0/G1 phase at 1 uM measured after 48 hrs by propidium iodide/RNase staining based flow cytometric analysis (reference value: 48.68 %); assay type: functional
Raji [17] = experiment: Cell cycle arrest in human Raji cells assessed as accumulation at S phase at 1 uM measured after 48 hrs by propidium iodide/RNase staining based flow cytometric analysis (reference value: 33.18 %); assay type: functional
Raji [18] = experiment: Cell cycle arrest in human Raji cells assessed as accumulation at G2/M phase at 1 uM measured after 48 hrs by propidium iodide/RNase staining based flow cytometric analysis (reference value: 18.14 %); assay type: functional
Raji [19] = experiment: Potency index, ratio of ibrutinib IC50 to compound IC50 for antiproliferative activity against human Raji cells; assay type: functional
[20] = biological target: Tyrosine-protein kinase BTK (Homo sapiens, UniProt Q06187); experiment: Inhibition of human recombinant full length N-terminal His tagged BTK expressed in baculovirus infected Sf9 cells using poly (Glu,Tyr) 4:1 as substrate measured after 60 mins in presence of ATP by ADP-Glo kinase assay
Chain of Tyrosine-protein kinase BTK (Q06187 whole entry): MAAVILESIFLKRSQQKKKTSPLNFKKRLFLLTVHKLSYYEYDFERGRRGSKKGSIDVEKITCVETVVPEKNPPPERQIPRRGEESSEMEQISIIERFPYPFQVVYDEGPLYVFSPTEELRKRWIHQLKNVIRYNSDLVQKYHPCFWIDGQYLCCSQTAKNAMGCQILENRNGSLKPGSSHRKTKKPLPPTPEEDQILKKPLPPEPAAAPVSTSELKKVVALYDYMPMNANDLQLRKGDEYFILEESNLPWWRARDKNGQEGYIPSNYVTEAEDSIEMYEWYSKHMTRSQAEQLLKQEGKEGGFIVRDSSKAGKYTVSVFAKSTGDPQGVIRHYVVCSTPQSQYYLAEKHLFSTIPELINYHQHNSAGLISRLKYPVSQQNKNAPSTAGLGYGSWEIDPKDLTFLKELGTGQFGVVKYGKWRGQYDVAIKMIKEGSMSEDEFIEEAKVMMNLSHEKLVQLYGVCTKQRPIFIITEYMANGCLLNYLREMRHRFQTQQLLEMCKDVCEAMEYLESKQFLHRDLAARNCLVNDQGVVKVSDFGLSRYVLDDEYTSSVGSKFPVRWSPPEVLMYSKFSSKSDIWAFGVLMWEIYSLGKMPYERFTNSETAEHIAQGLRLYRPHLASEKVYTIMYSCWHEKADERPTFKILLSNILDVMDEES

C=CC(=O)N1CCC[C@@H](n2nc(-c3ccc(Oc4ccccc4)cc3)c3c(N)ncnc32)C1 [IBRUTINIB]
inhibition (INH) (Ramos [1]): 81.2%
IC50 (Ramos [2]): 14.7 µM
inhibition (INH) (Raji [3]): 76.23%
IC50 (Raji [4]): 16 µM
Activity (Ramos [5]): 89.1%
Activity (Ramos [6]): 0.13%
Activity (Ramos [7]): 5.88%
Activity (Ramos [8]): 4.92%
Activity (Raji [9]): 94.8%
Activity (Raji [10]): 0.01%
Activity (Raji [11]): 1.14%
Activity (Raji [12]): 4.01%
Activity (Ramos [13]): 68.45%
Activity (Ramos [14]): 28.73%
Activity (Ramos [15]): 2.81%
Activity (Raji [16]): 70.42%
Activity (Raji [17]): 14.66%
Activity (Raji [18]): 14.92%

O=C(Nc1cccc(-c2nc(Nc3ccc(N4CCOCC4)cc3)c(C(=O)O)s2)c1)c1ccc(F)cc1
Ratio IC50 (Raji [19]): 13
IC50 [20]: 1.12 µM
inhibition at 40 µM (Ramos [1]; Homo sapiens, Ramos, 72 h): 90.5%
IC50 (Ramos [2]): 3.51 µM
inhibition at 40 µM (Raji [3]; Homo sapiens, Raji, 72 h): 96.4%
IC50 (Raji [4]): 1.2 µM

— ChEMBL document CHEMBL4359830, “Discovery and structure-activity relationship of novel diphenylthiazole derivatives as BTK inhibitor with potent activity against B cell lymphoma cell lines” (Eur J Med Chem, 2019)
